Hits are enriched below; roughly 1.5% of the tested compounds scored in any of these assays.
APJ agonist – APJ receptor agonism | P35414 | CHO-K1 APJ PathHunter beta-arrestin, luminescence; 0% DMSO wells, 100% apelin | activation, % at 20 µM | hit rate 0.11% among 330,000;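 active = activation more than six SD over the plate average, tested at 20 µM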;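 also: 0% = DMSO alone and 100% = apelin-13 at 10 nM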
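assay system = CHO-K1 APJ beta-arrestin complementation cell line | input = cell density 1000 per well | dosing = compound 20 µM once, DMSO 1% | timing = compound 90 min 25 °C, reagent 1 h | measured by = luminescence from split beta-galactosidase complementation, Galacton Star/Emerald II substrate | read-out basis = APJ agonist activity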
CCR6 antag – antagonists of human CCR6 receptor | P51684 | CHO-K1 CCR6 PathHunter beta-arrestin, luminescence, CCL20-stimulated | inhibition, % at 20 µM | hit rate 0.49% among 340,000 | AID 493098;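 active = compounds whose inhibition of the agonist-driven luminescence signal at 20 µM reaches about 50%, limit read from the data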;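 also: cells stimulated with CCL20 at 14 nM final; plate controls were DMSO with CCL20 for no effect and DMSO without agonist for full effect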
Target sequence (P51684 whole entry, looked up): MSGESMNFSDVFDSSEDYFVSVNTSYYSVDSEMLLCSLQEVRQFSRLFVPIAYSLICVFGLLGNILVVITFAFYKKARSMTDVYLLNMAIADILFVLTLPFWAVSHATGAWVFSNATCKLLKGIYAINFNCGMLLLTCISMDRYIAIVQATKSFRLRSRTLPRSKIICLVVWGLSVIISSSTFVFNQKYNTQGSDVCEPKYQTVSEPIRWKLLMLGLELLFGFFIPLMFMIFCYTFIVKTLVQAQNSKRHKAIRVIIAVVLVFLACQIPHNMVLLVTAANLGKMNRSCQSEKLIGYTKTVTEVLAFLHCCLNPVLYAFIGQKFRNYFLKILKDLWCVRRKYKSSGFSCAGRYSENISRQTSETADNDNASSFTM
EBI2 antag – antagonists of human EBI2 receptor; AID 651636; inhibition, % at 5 µM; EBI2 beta-arrestin recruitment, luminescence, 7a,25-OHC stimulated; hit rate 0.81% among 360,000; in the data active = inhibition above about 38%;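 also: enzyme fragment complementation signal reports receptor beta-arrestin coupling in cells; 0% = agonist plus DMSO wells and 100% = wells without agonist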
CXCR6 inh – CXCR6 (human) receptor inhibition. CHO-K1 PathHunter CXCR6 beta-arrestin, luminescence. inhibition, % at 20 µM. hit rate 0.36% among 360,000. AID 602244; in the data active = inhibition above about 34%, passing the limit was not always enough;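 also: antagonist mode with CXCL16 agonist at 10 nM final; 0% = 10 nM CXCL16 with DMSO and 100% = unstimulated wells without agonist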
Target sequence (O00574 whole entry, looked up): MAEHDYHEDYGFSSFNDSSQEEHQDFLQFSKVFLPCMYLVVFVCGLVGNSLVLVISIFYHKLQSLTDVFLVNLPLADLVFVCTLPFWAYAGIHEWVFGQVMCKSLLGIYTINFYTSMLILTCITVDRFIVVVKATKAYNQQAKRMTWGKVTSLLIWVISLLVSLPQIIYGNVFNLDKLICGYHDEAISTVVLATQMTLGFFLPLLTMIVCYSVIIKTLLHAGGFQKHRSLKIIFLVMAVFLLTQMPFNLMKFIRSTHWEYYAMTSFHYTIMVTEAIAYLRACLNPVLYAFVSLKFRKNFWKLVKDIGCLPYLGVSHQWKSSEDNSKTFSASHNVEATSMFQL
APJ antag – blocks the human apelin receptor APJ | AID 2521 | hit rate 0.32% among 330,000 | CHO-K1 APJ beta-arrestin complementation, luminescence | inhibition, % at 20 µM;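 active = inhibition above about 40% at 20 µM, limit read from the data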;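 also: cells challenged with 10 nM apelin-13 agonist together with compound; plate controls were apelin-13 plus DMSO wells for no effect and DMSO wells lacking apelin-13 for full effect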
APJ antag confirm – confirmation of human APJ apelin receptor antagonists | AID 2766 | hit rate 66% among 950 | shares compounds with APJ antag | APJ beta-arrestin recruitment, luminescence, antagonist mode | inhibition, % at 20 µM; in the data active = inhibition above about 50%
CXCR6 antag conf – confirmation of human CXCR6 receptor antagonists. hit rate 65% among 700. shares compounds with CXCR6 inh. inhibition, % at 20 µM. CHO-K1 CXCR6 PathHunter beta-arrestin, luminescence;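 active = mean inhibition over four retests above 40%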;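 also: receptor stimulated with 10 nM CXCL16 agonist; beta-galactosidase fragment complementation upon beta-arrestin recruitment to receptor; plate controls were CXCL16 plus DMSO for no effect and DMSO without CXCL16 for full effect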
Numbers without * were called inactive; / = no result given.

SMILES	APJ agonist	CCR6 antag	EBI2 antag	CXCR6 inh	APJ antag	APJ antag confirm	CXCR6 antag conf
COc1ccc(/C=C2\C(=O)ON=C2c2ccccc2)cc1	2.5	-12.5	-6.5	-6.0	-1.1	/	/
O=C(NC(=S)Nc1ccccc1O)c1cccnc1	-8.4	59.5*	5.8	41.8*	46.8*	48.0	43.1*
CCCCCN(C(=O)CCC(=O)OC(C)C(=O)c1ccccc1)c1c(N)n(CCCC)c(=O)[nH]c1=O (stereo unspecified)	-3.5	12.2	-0.7	-6.7	-31.7	/	/
CCCN(CCC)c1nc(-c2ccccn2)nc2ccccc12	-10.0	34.7	-2.9	36.8	41.2*	80.4*	/
O=c1c(-c2ccco2)nc2ccccc2n1C(c1ccccn1)c1nc2ccccc2[nH]1 (stereo unspecified)	/	/	-6.9	/	/	/	/
CCN1C(=O)C(=Cc2cccc(OC)c2Oc2ccc([N+](=O)[O-])cc2[N+](=O)[O-])SC1=S	-7.2	60.1*	14.0	42.5*	50.2*	70.6*	/
COc1ccc(C)c(-n2c(=O)n(Cc3ccccc3)c(=O)c3[nH]cnc32)c1	-18.8	80.8*	36.8	69.1*	68.6*	117.3*	69.6*
COc1ccc(OC)c(NC(=O)c2nc(S(=O)(=O)Cc3ccccc3)ncc2Cl)c1	-8.7	83.6*	84.9*	58.7*	63.5*	95.6*	68.8*
COc1ccc(C(=O)/C=C/C(=O)N(CC(=O)NC2CCCCC2)CC2CCCO2)c(O)c1 (stereo unspecified)	-3.6	86.7*	6.0	68.3*	55.7*	109.6*	/
COc1cc(C2Nc3cc(C)c(C)cc3NC3=C2C(=O)CC(C)(C)C3)ccc1OC(C)=O (stereo unspecified)	-0.6	2.8	1.0	2.0	-21.3	/	/
CCN(C(=O)Cc1c(C(=O)O)[nH]c2ccccc12)c1ccc(OC)cc1	-3.3	5.2	-8.0	-6.9	2.3	/	/
Clc1ccc(Cn2ncc3c(N4CCN(c5ccccc5)CC4)ncnc32)cc1	/	/	-52.0	-16.3	/	/	/
O=c1c(N=Nc2ccc(O)cc2)c(-c2ccccc2)[nH]n1-c1ccc([N+](=O)[O-])cc1	-5.7	52.0*	33.7	37.1	54.1*	42.6	/
CC1(C)CC(=O)C2=C(C1)OC1=C(C(=O)CC(C)(C)C1)C2c1ccc(O)cc1O	-4.3	92.6*	-5.3	65.5*	51.9*	104.9*	87.7*
CN(Cc1ccccc1)C(=O)c1cnc(Cc2c[nH]c3ccccc23)c(I)c1	/	/	9.4	-11.9	/	/	/
COc1ccc(NC(=O)N[C@H]2CC[C@@H](CC(=O)NC3CCC3)O[C@@H]2CO)cc1	/	/	-1.4	/	/	/	/
Cc1nnc(Sc2cc(NCCO)c([N+](=O)[O-])c3nonc23)s1	/	68.4*	8.7	71.2*	/	/	75.5*
COc1nc(-c2ccccc2)cc(-c2ccc(OC)c(OC)c2)n1	-0.1	-17.8	-1.9	1.2	-16.7	/	/
Oc1[nH]c2c(Cl)cc(Cl)cc2c1N=NC(=S)NCC1CCCO1 (stereo unspecified)	-1.3	58.0*	29.1	36.5	40.2*	64.5*	/
CC1=C(C(=O)Nc2cc(C(=O)N3CCN(c4ccc(Cl)cc4)CC3)ccc2C)SCCO1	/	/	-3.3	-6.3	/	/	/
COc1cc(/C=C/[N+](=O)[O-])ccc1OC(=O)c1cc2ccccc2oc1=O	-1.7	28.9	-7.9	76.0*	45.9*	91.4*	68.8*
COc1ccc(N(C)S(=O)(=O)c2cccc(C(=O)OCC(=O)c3c(N)n(C)c(=O)n(C)c3=O)c2)cc1	10.6	-0.4	-3.0	-11.5	-4.5	/	/
COc1cc(/C=C/c2ccc3cccc(OC)c3n2)c(OC(C)=O)c([N+](=O)[O-])c1	-8.5	52.9*	28.9	41.0*	44.6*	74.7*	43.7*
CCC(C(=O)OCC(=O)Nc1ccc(OC)cc1OC)c1ccccc1 (stereo unspecified)	-1.0	9.9	-2.9	-6.3	3.0	/	/
O=C(CNC(=O)c1ccco1)NCC(=O)OCC(=O)c1ccc(Cl)c([N+](=O)[O-])c1	-33.4	89.1*	12.0	58.2*	82.5*	146.6*	/
SMILES	APJ agonist	CCR6 antag	EBI2 antag	CXCR6 inh	APJ antag	APJ antag confirm	CXCR6 antag conf
COc1ccc(OCC(O)Cn2c(=N)n(Cc3ccccc3)c3ccccc32)cc1 (stereo unspecified)	1.3	12.3	-3.0	-6.1	4.0	/	/
O=C(CSc1ccc2c(c1)OCCO2)Nc1ncc(Cl)cc1Cl	-3.2	1.4	-1.4	2.0	13.0	/	/
CCOC(=O)C1=C(O)/C(=C/c2ccc(OCC(=O)O)c(OCC)c2)SC1=Nc1ccc(OC)cc1	-3.8	12.1	-6.4	-2.2	13.3	/	/
COc1ccc(-n2c(SCC(N)=O)nc3nc4c(cc3c2=O)COC(C)(C)C4)cc1	-2.5	-4.8	-0.2	-15.0	1.9	/	/
CCc1ccc2c(c1)C1(NN=C(c3cccc4ccccc34)S1)C(=O)N2 (stereo unspecified)	-8.4	/	21.4	25.6	42.0*	39.2	/
N#Cc1ccsc1NC(=O)C1=COCCO1	0.2	11.6	-8.0	1.9	15.1	/	/
CS(=O)(=O)c1ncc(Cl)c(C(=O)Nc2ccc(OC(F)F)cc2)n1	-4.3	57.0*	-2.7	46.9*	44.1*	72.2*	60.2*
N=C1S/C(=C\c2ccco2)C(=O)N1c1nccs1	-8.5	83.2*	-2.6	65.7*	44.1*	65.5*	76.6*
O=C(NNC(=S)Nc1ccccc1)Nc1ccccc1	-3.0	53.6*	-2.0	71.2*	43.0*	38.9	38.7
CC(=O)OC[C@H]1O[C@@H](O/N=C/[C@@H](C)[C@H](OCc2ccccc2)C(C)C)[C@H](OC(C)=O)[C@@H](OC(C)=O)[C@@H]1OC(C)=O	0.0	/	/	/	5.9	/	/
CCS(=O)(=O)c1ncc(Cl)c(C(=O)Nc2ccc(S(=O)(=O)N(C)c3ccccc3)cc2)n1	-5.0	94.4*	86.5*	85.0*	67.4*	102.2*	92.3*
CC(=O)N1N=C(c2cccs2)CC1c1cccc([N+](=O)[O-])c1 (stereo unspecified)	-7.7	61.6*	24.9	50.0*	53.2*	52.1*	54.2*
Cc1ccccc1OCc1nc2ccccc2c(=O)n1/N=C/c1c[nH]c2ccccc12	-2.6	-9.4	11.4	-9.5	0.3	/	/
O=C(/C=C/c1ccco1)N1CCCC(c2ccccc2)C1 (stereo unspecified)	-4.8	17.4	5.7	7.4	18.7	/	/
O=C(NNC(=O)C12CC3CC(CC(C3)C1)C2)c1ccccn1	-7.9	91.5*	-1.9	70.8*	48.5*	68.9*	79.2*
COc1cccc(CN(C(=O)Cc2c[nH]c3ccccc23)C(C(=O)NC2CCCCC2)c2ccc(C)o2)c1 (stereo unspecified)	-0.4	20.9	4.9	1.3	-17.6	/	/
O=C(CSc1nc(-c2cccs2)cc(C(F)(F)F)n1)NCCCn1ccnc1	5.5	1.6	5.9	6.6	-3.1	/	/
Fc1ccc(NC(=S)NNc2ncc(C(F)(F)F)cc2Cl)c(F)c1	-7.0	91.9*	18.8	80.8*	72.1*	98.5*	75.8*
c1ccc(SCc2cn(C[C@H]3CC[C@@H]([C@@H]4CC[C@H](Cn5cc(CSc6ccccc6)nn5)O4)O3)nn2)cc1	-2.5	-4.9	6.7	-1.5	9.4	/	/
COCCNC(=O)c1onc(CSc2cc(C)cc(C)c2)c1C(=O)NCCOC	-5.5	6.6	2.2	11.3	9.3	/	/

Screens: PubChem BioAssay, Sanford-Burnham Center for Chemical Genomics
